# Laboratory results as given in ChEMBL document CHEMBL1255280, “P-glycoprotein limits oral availability, brain penetration, and toxicity of an anionic drug, the antibiotic salinomycin” (Antimicrob Agents Chemother, 2008).
# Columns and labels:
# [1] = Plasma clearance in wild-type mouse at 1 mg/kg, iv; format: ADME, organism-based; parameters: dose 1 mg/kg, route intravenous
# [2] = Tmax in wild-type mouse at 1 mg/kg, po; format: ADME, organism-based; parameters: dose 1 mg/kg, route oral; conditions: in vivo
# Summary of the method: (§1)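 Male FVB WT or Mdr1a/1b–/– mice (n = 5) were fasted 3 h. They received 1 mg/kg by gavage (10 ml/kg of 0.1 mg/ml, made as an ethanol stock diluted 100-fold in saline). Tail-vein plasma was sampled at 0.25, 0.5, 1, 2, 4 and 6 h and analysed by LC-MS/MS. Noncompartmental trapezoidal AUC0-6 and AUC(0-∞). Cmax and Tmax were taken from the observed data.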
# [3] = Drug uptake in mdr1a/1b double knockout mouse plasma at 1 mg/kg, iv after 180 mins by LC-MS/MS analysis; format: ADME, organism-based; parameters: dose 1 mg/kg, route intravenous; conditions: read-out: Drug uptake
# Summary of the method: (§2)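 WT or Mdr1a/1b–/– mice (n = 4) received a single 1 mg/kg i.v. tail-vein bolus (5 ml/kg; 0.2 mg/ml in ethanol/saline). At 180 min, plasma, brain, liver and small intestinal contents were collected. Salinomycin was quantified by LC-MS/MS. Brain/plasma ratios were calculated. Wilcoxon rank sum test.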
# [4] = Drug uptake in wild-type mouse liver at 1 mg/kg, iv after 180 mins by LC-MS/MS analysis; format: ADME, organism-based; parameters: dose 1 mg/kg, route intravenous; conditions: read-out: Drug uptake; summary of the method: as §2
# [5] = system: Mus musculus; assay: Toxicity in mdr1a/1b double knockout mouse assessed as paralyzed fore limb and hind limb at 10 mg/kg, po after 15 to 30 mins; format: organism-based, Hindlimb; parameters: dose 10 mg/kg, route oral; conditions: in vivo
# Summary of the method: (§3)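 Fasted (3 h) WT and Mdr1a/1b–/– mice (n = 5) received 10 mg/kg orally by gavage in ethanol/saline (10 ml/kg). They were observed 15 to 30 min after dosing for signs of poisoning, including limb paralysis and respiratory frequency.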
# [6] = system: Mus musculus; assay: Ratio of AUC (0 to 6 hrs) in mdr1a/1b double knockout mouse to AUC (0 to 6 hrs) in wild-type mouse at 1 mg/kg, IV; format: ADME, organism-based; parameters: dose 1 mg/kg, route intravenous; conditions: in vivo
# Summary of the method: (§4)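 Male FVB WT or Mdr1a/1b–/– mice (n = 5). Dosing solution was 10 mg/ml in absolute ethanol, diluted 50-fold with saline to 0.2 mg/ml, and given as a single i.v. tail-vein bolus of 1 mg/kg (5 ml/kg). Tail-vein plasma was sampled at 0.125–6 h and analysed by LC-MS/MS. Noncompartmental analysis with trapezoidal AUC0-6 and AUC(0-∞). CL = dose/AUC(0-∞). Wilcoxon rank sum test.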
# [7] = Drug uptake in mdr1a/1b double knockout mouse brain at 1 mg/kg, iv after 180 mins by LC-MS/MS analysis; format: ADME, organism-based; parameters: dose 1 mg/kg, route intravenous; conditions: read-out: Drug uptake; summary of the method: as §2
# [8] = system: Mus musculus; assay: Ratio of AUC (0 to 6 hrs) in mdr1a/1b double knockout mouse to AUC (0 to 6 hrs) in wild-type mouse at 1 mg/kg, po; format: ADME, organism-based; parameters: dose 1 mg/kg, route oral; conditions: in vivo; summary of the method: as §1
# [9] = system: Mus musculus; assay: Ratio of Tmax in mdr1a/1b double knockout mouse to Tmax in wild-type mouse at 1 mg/kg, po; format: ADME, organism-based; parameters: dose 1 mg/kg, route oral; conditions: in vivo; summary of the method: as §1
# [10] = Cmax in wild-type mouse at 1 mg/kg, po; format: ADME, organism-based; parameters: dose 1 mg/kg, route oral; conditions: in vivo; summary of the method: as §1
# [11] = Drug uptake in wild-type mouse plasma at 1 mg/kg, iv after 180 mins by LC-MS/MS analysis; format: ADME, organism-based; parameters: dose 1 mg/kg, route intravenous; conditions: read-out: Drug uptake; summary of the method: as §2
# [12] = AUC (0 to 6 hrs) in mdr1a/1b double knockout mouse at 1 mg/kg, po; format: ADME, organism-based; parameters: time < 6 hr, dose 1 mg/kg, route oral; conditions: plasma; summary of the method: as §1
# [13] = AUC (0 to infinity) in wild-type mouse at 1 mg/kg, iv; format: ADME, organism-based; parameters: time infinity, dose 1 mg/kg, route intravenous; conditions: plasma; summary of the method: as §4
# [14] = system: Mus musculus; assay: Ratio of AUC (0 to infinity) in mdr1a/1b double knockout mouse to AUC (0 to infinity) in wild-type mouse at 1 mg/kg, iv; format: ADME, organism-based; parameters: dose 1 mg/kg, route intravenous; conditions: in vivo; summary of the method: as §4
# [15] = system: Brain; assay: Ratio of drug uptake in brain in mdr1a/1b double knockout mouse to drug uptake in brain in wild-type mouse at 1 mg/kg, iv after 180 mins by LC-MS/MS analysis; format: ADME, organism-based; parameters: dose 1 mg/kg, route intravenous; conditions: in vivo, 3 h; summary of the method: as §2
# [16] = system: Mus musculus; assay: Ratio of AUC (0 to infinity) in mdr1a/1b double knockout mouse to AUC (0 to infinity) in wild-type mouse at 1 mg/kg, po; format: ADME, organism-based; parameters: dose 1 mg/kg, route oral; conditions: in vivo; summary of the method: as §1
# [17] = Tmax in wild-type mouse at 10 mg/kg, po; format: ADME, organism-based; parameters: dose 10 mg/kg, route oral; conditions: in vivo
# Summary of the method: (§5)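 Fasted (3 h) FVB WT mice (n = 5) were given 10 mg/kg by gavage (10 ml/kg of 1 mg/ml, an ethanol stock diluted 10-fold in saline). Tail-vein plasma was collected from 0.25 to 6 h and measured by LC-MS/MS. Only the trapezoidal AUC0-6 was calculated. Cmax and Tmax were taken from the observed data.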
# [18] = AUC (0 to infinity) in mdr1a/1b double knockout mouse at 1 mg/kg, iv; format: ADME, organism-based; parameters: time infinity, dose 1 mg/kg, route intravenous; conditions: plasma; summary of the method: as §4
# [19] = Drug uptake in wild-type mouse brain at 1 mg/kg, iv after 180 mins by LC-MS/MS analysis; format: ADME, organism-based; parameters: dose 1 mg/kg, route intravenous; conditions: read-out: Drug uptake; summary of the method: as §2
# [20] = system: Mus musculus; assay: Toxicity in wild-type mouse at 10 mg/kg, po after 15 to 30 mins; format: organism-based; parameters: dose 10 mg/kg, route oral; conditions: in vivo; summary of the method: as §3
# [21] = system: Mus musculus; assay: Toxicity in mdr1a/1b double knockout mouse assessed as decrease in respiratory frequency at 10 mg/kg, po after 15 to 30 mins; format: organism-based; parameters: dose 10 mg/kg, route oral; conditions: in vivo; summary of the method: as §3
# [22] = AUC (0 to 6 hrs) in wild-type mouse at 1 mg/kg, po; format: ADME, organism-based; parameters: time < 6 hr, dose 1 mg/kg, route oral; conditions: plasma; summary of the method: as §1
# [23] = AUC (0 to infinity) in mdr1a/1b double knockout mouse at 1 mg/kg, po; format: ADME, organism-based; parameters: dose 1 mg/kg, route oral, time infinity; conditions: plasma; summary of the method: as §1
# [24] = system: Plasma; assay: Ratio of drug uptake in plasma in mdr1a/1b double knockout mouse to drug uptake in plasma in wild-type mouse at 1 mg/kg, iv after 180 mins by LC-MS/MS analysis; format: ADME, organism-based; parameters: dose 1 mg/kg, route intravenous; conditions: in vivo, 3 h; summary of the method: as §2
# [25] = system: Mus musculus; assay: Ratio of plasma clearance in mdr1a/1b double knockout mouse to plasma clearance in wild-type mouse at 1 mg/kg, iv; format: ADME, organism-based; parameters: dose 1 mg/kg, route intravenous; conditions: in vivo; summary of the method: as §4
# [26] = Drug uptake in wild-type mouse small intestinal content at 1 mg/kg, iv after 180 mins by LC-MS/MS analysis; format: ADME, organism-based; parameters: dose 1 mg/kg, route intravenous; conditions: read-out: Drug uptake; summary of the method: as §2
# [27] = Cmax in mdr1a/1b double knockout mouse at 1 mg/kg, po; format: ADME, organism-based; parameters: dose 1 mg/kg, route oral; conditions: in vivo; summary of the method: as §1
# [28] = Ratio of drug uptake in small intestinal content in mdr1a/1b double knockout mouse to drug uptake in small intestinal content in wild-type mouse at 1 mg/kg, iv after 180 mins by LC-MS/MS analysis; format: ADME, organism-based; parameters: dose 1 mg/kg, route intravenous; conditions: in vivo, 3 h; summary of the method: as §2
# [29] = AUC (0 to 6 hrs) in wild-type mouse at 1 mg/kg, iv; format: ADME, organism-based; parameters: time < 6 hr, dose 1 mg/kg, route intravenous; conditions: plasma; summary of the method: as §4
# [30] = Drug uptake in mdr1a/1b double knockout mouse liver at 1 mg/kg, iv after 180 mins by LC-MS/MS analysis; format: ADME, organism-based; parameters: dose 1 mg/kg, route intravenous; conditions: read-out: Drug uptake; summary of the method: as §2
# [31] = AUC (0 to infinity) in wild-type mouse at 1 mg/kg, po; format: ADME, organism-based; parameters: time infinity, dose 1 mg/kg, route oral; conditions: plasma; summary of the method: as §1
# [32] = Cmax in wild-type mouse at 10 mg/kg, po; format: ADME, organism-based; parameters: dose 10 mg/kg, route oral; conditions: in vivo; summary of the method: as §5
# [33] = Ratio of drug uptake in brain to drug uptake in plasma in wild-type mouse at 1 mg/kg, iv after 180 mins by LC-MS/MS analysis; format: ADME, organism-based; parameters: dose 1 mg/kg, route intravenous; summary of the method: as §2
# [34] = Tmax in mdr1a/1b double knockout mouse at 1 mg/kg, po; format: ADME, organism-based; parameters: dose 1 mg/kg, route oral; conditions: in vivo; summary of the method: as §1
# [35] = AUC (0 to 6 hrs) in mdr1a/1b double knockout mouse at 1 mg/kg, iv; format: ADME, organism-based; parameters: time < 6 hr, dose 1 mg/kg, route intravenous; conditions: plasma; summary of the method: as §4
# [36] = system: Mus musculus; assay: Toxicity in mdr1a/1b double knockout mouse at 1 mg/kg, po; format: organism-based; parameters: dose 1 mg/kg, route oral; conditions: in vivo
# [37] = Drug uptake in mdr1a/1b double knockout mouse small intestinal content at 1 mg/kg, iv after 180 mins by LC-MS/MS analysis; format: ADME, organism-based; parameters: dose 1 mg/kg, route intravenous; conditions: read-out: Drug uptake; summary of the method: as §2
# [38] = AUC (0 to 6 hrs) in wild-type mouse at 10 mg/kg, po; format: ADME, organism-based; parameters: time < 6 hr, dose 10 mg/kg, route oral; conditions: plasma; summary of the method: as §5
# [39] = system: Liver; assay: Ratio of drug uptake in liver in mdr1a/1b double knockout mouse to drug uptake in liver in wild-type mouse at 1 mg/kg, iv after 180 mins by LC-MS/MS analysis; format: ADME, organism-based; parameters: dose 1 mg/kg, route intravenous; conditions: in vivo, 3 h; summary of the method: as §2
# [40] = Plasma clearance in mdr1a/1b double knockout mouse at 1 mg/kg, iv; format: ADME, organism-based; parameters: dose 1 mg/kg, route intravenous; summary of the method: as §4
# [41] = Ratio of drug uptake in brain to drug uptake in plasma in mdr1a/1b double knockout mouse at 1 mg/kg, iv after 180 mins by LC-MS/MS analysis; format: ADME, organism-based; parameters: dose 1 mg/kg, route intravenous; summary of the method: as §2
# [42] = system: Mus musculus; assay: Ratio of Cmax in mdr1a/1b double knockout mouse to Cmax in wild-type mouse at 1 mg/kg, po; format: ADME, organism-based; parameters: dose 1 mg/kg, route oral; conditions: in vivo; summary of the method: as §1
smiles,measurement,setting,value
CC[C@@H](C(=O)[C@@H](C)[C@@H](O)[C@H](C)[C@@H]1O[C@@H]([C@@H](CC)C(=O)O)CC[C@@H]1C)[C@H]1O[C@]2(C=C[C@@H](O)[C@]3(CC[C@@](C)([C@H]4CC[C@](O)(CC)[C@H](C)O4)O3)O2)[C@H](C)C[C@@H]1C [SALINOMYCIN],clearance,[1],13.7 mL/min/kg
same,Tmax,[2],2 h
same,concentration at 3 h,[3],270 ng/mL
same,concentration at 3 h,[4],7400 ng/g
same,Activity,[5],Toxic
same,Ratio AUC,[6],1.8
same,concentration at 3 h,[7],53.2 ng/g
same,Ratio AUC,[8],3.2
same,Ratio,[9],1
same,Cmax,[10],13.2 ng/mL
same,concentration at 3 h,[11],72.5 ng/mL
same,AUC(0-t) at 6 h,[12],196 ng·h/mL
same,AUC(0-inf),[13],1370 ng·h/mL
same,Ratio AUC,[14],2
same,Ratio,[15],5.8
same,Ratio AUC,[16],3.1
same,Tmax,[17],0.5 h
same,AUC(0-inf),[18],2810 ng·h/mL
same,concentration at 3 h,[19],9.2 ng/g
same,Activity,[20],Non-toxic
same,Activity,[21],Toxic
same,AUC(0-t) at 6 h,[22],62.1 ng·h/mL
same,AUC(0-inf),[23],251 ng·h/mL
same,Ratio,[24],3.7
same,Ratio,[25],0.5
same,concentration at 3 h,[26],210 ng/g
same,Cmax,[27],41 ng/mL
same,Ratio,[28],1.4
same,AUC(0-t) at 6 h,[29],1310 ng·h/mL
same,concentration at 3 h,[30],6500 ng/g
same,AUC(0-inf),[31],80.2 ng·h/mL
same,Cmax,[32],517 ng/mL
same,Kp at 3 h,[33],0.13
same,Tmax,[34],2 h
same,AUC(0-t) at 6 h,[35],2370 ng·h/mL
same,Activity,[36],Non-toxic
same,concentration at 3 h,[37],290 ng/g
same,AUC(0-t) at 6 h,[38],2130 ng·h/mL
same,Ratio,[39],0.9
same,clearance,[40],6.17 mL/min/kg
same,Kp at 3 h,[41],0.2
same,Ratio,[42],3.1
